Experimental findings from ChEMBL document CHEMBL4308847, “Discovery, Structure-Activity Relationship, and Biological Characterization of a Novel Series of 6-((1 H-Pyrazolo[4,3- b]pyridin-3-yl)amino)-benzo[ d]isothiazole-3-carboxamides as Positive Allosteric Modulators of the Metabotropic Glutamate Receptor 4 (mGlu4)” (J Med Chem, 2018) are described below.

The target in data set [1] is T1, Metabotropic glutamate receptor 4 (Homo sapiens, UniProt Q14833). Description: Positive allosteric modulation of human mGlu4 receptor expressed in CHO cells co-expressing Gqi5 assessed as increase in glutamate-induced calcium mobilization preincubated for 142 secs followed by EC20 glutamate addition and measured after 147 secs by Fluo-4-AM dye based fluorescence assay relative to control. It counts as functional, cell-based. The essentials:
(§1)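 CHO cells expressing human mGlu4 and Gqi5, plated at 30,000 cells/well and grown overnight at 37 °C, 5% CO2. Cells were loaded with 1 μM Fluo-4 AM for 45 min at 37 °C in HBSS/20 mM HEPES/2.5 mM probenecid. Compounds were run as 10-point, 1:3 dilution series. After 142 s, EC20 glutamate was added; 147 s later, EC80 glutamate. Fluorescence was normalized to the maximal glutamate response. EC50 and %Glu Max were fitted by four-parameter logistic, with maximum normalized to PHCCC.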

The target in data set [2] is T1, Metabotropic glutamate receptor 4. Description: Positive allosteric modulation of human mGlu4 receptor expressed in CHO cells co-expressing Gqi5 assessed as increase in glutamate-induced calcium mobilization preincubated for 142 secs followed by EC20 glutamate addition and subsequent EC80 glutamate addition after 147 secs by Fluo-4-AM dye based fluorescence assay. Type of data set: functional, cell-based. The essentials:
as §1

Data set [3] is described as follows: Intrinsic clearance in rat liver microsomes at 1 uM preincubated for 5 mins followed by NADPH addition measured up to 45 mins by LC-MS/MS analysis. It counts as ADME, Microsome. The conditions noted are these: read-out: CLH. The essentials: (§2)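 Intrinsic and predicted hepatic clearance derived from liver microsome incubations.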
Data set [4] can be described thus: Fraction unbound in human plasma after 4 hrs by equilibrium dialysis method. It counts as ADME, cell-free.
Data set [5] is described as follows: Intrinsic clearance in human liver microsomes at 1 uM preincubated for 5 mins followed by NADPH addition measured up to 45 mins by LC-MS/MS analysis. Type of data set: ADME, Microsome. The conditions noted are these: read-out: CLH. A digest of the protocol: as §2
A short description of data set [6]: Fraction unbound in rat plasma after 4 hrs by equilibrium dialysis method. Type of data set: ADME, cell-free.

T1 sequence (Q14833 whole entry): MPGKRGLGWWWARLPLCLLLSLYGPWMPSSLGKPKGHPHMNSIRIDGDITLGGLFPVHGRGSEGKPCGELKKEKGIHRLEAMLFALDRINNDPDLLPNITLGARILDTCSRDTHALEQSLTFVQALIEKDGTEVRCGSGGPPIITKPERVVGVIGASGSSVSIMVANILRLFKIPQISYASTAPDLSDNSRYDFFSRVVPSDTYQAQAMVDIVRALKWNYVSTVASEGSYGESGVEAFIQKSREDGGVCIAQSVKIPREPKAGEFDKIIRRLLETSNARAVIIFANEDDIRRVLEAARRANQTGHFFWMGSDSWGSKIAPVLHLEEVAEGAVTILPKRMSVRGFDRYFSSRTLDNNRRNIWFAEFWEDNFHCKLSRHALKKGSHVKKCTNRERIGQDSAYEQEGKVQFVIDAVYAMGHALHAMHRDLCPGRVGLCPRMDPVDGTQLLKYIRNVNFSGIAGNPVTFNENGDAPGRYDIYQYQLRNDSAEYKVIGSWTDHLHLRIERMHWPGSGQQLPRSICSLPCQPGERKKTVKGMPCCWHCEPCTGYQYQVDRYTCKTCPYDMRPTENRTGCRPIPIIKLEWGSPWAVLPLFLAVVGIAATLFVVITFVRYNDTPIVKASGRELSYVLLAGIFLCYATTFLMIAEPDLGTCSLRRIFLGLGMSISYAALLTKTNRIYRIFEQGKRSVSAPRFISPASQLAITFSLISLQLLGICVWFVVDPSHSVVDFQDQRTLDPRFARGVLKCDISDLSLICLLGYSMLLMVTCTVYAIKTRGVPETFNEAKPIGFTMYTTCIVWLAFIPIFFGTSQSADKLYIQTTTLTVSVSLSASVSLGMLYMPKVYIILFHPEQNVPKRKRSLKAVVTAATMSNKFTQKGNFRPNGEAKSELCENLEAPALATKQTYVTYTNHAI

For the molecule `CC(C)c1noc2cc(Nc3n[nH]c4cccnc34)ccc12`, in data set [1], the %max turned out to be 23%. In addition, the EC50 in data set [2] worked out at 575 nM.

As to `CC(C)(C)Cc1noc2cc(Nc3n[nH]c4ncccc34)ccc12`, the %max in data set [1] came to 84%. The half-maximal effective concentration (EC50) in data set [2] is 2820 nM.

As for `FC(F)(F)c1nsc2cc(Nc3n[nH]c4ncccc34)ccc12`, in data set [1], the %max worked out at 50%. In addition, in data set [2], the EC50 was found to be 794 nM.

`CC1CCN(C(=O)c2nsc3cc(Nc4n[nH]c5cccnc45)ccc23)CC1`: in data set [1], the %max is 80%. Also, in data set [2], the EC50 was found to be 398 nM.

Turning to `CCCC(C)c1noc2cc(Nc3n[nH]c4cccnc34)ccc12` (centres undefined), in data set [1], the %max came out at 92%. The EC50 in data set [2] was found to be 117 nM.

Turning to `CC(C)(C)Cc1nsc2cc(Nc3n[nH]c4cccnc34)ccc12`, the %max in data set [1] was 70%. For the same molecule, the EC50 in data set [2] was found to be 269 nM.

With `O=C(c1nsc2cc(Nc3n[nH]c4cccnc34)ccc12)N1CCC(F)(F)C1`, the %max in data set [1] turned out to be 92%. The EC50 in data set [2] came to 331 nM.

Take `CC(C)(O)c1nsc2cc(Nc3n[nH]c4cccnc34)ccc12`: in data set [1], the %max worked out at 98%. Further, the EC50 in data set [2] worked out at 1050 nM.

As to `CC(C)(C)Cc1nsc2cc(Nc3n[nH]c4ncccc34)ccc12`, in data set [1], the %max was 74%. Besides, the EC50 in data set [2] was found to be 759 nM.

On to `CC1CN(C(=O)c2nsc3cc(Nc4n[nH]c5cccnc45)ccc23)CC(C)O1` (centres undefined), for which the CLint scaled at 1 µM in data set [3] amounted to 229 mL/min/kg; in data set [5], 60 mL/min/kg. Further, the %max in data set [1] was 44%. In data set [2], the half-maximal effective concentration (EC50) was 324 nM. Further, the values for the fraction unbound at 4 h in data set [4] and in data set [6] were 0.013 and 0.034, respectively.

Regarding `Cc1noc2cc(Nc3n[nH]c4cccnc34)ccc12`, the %max in data set [1] amounted to 86%. The EC50 in data set [2] is 1860 nM.

In the case of `O=C(C1CC1)N1CCC(c2nsc3cc(Nc4n[nH]c5cccnc45)ccc23)CC1`, the %max in data set [1] is 111%.

On to `c1cnc2c(Nc3ccc4c(C5CCC5)noc4c3)n[nH]c2n1`, for which the %max in data set [1] was found to be 102%. In data set [2], the EC50 was determined as 708 nM.

In the case of `CCC(CC)c1noc2cc(Nc3n[nH]c4ncccc34)ccc12`, in data set [1], the %max was found to be 97%. The EC50 in data set [2] came out at 525 nM.

`CCc1noc2ccc(Nc3n[nH]c4ncccc34)cc12`: the %max in data set [1] was determined as 54%. Moreover, the EC50 in data set [2] was greater than 10000 nM.

For the molecule `Cc1noc2c(F)cc(Nc3n[nH]c4nccnc34)cc12`, in data set [1], the %max came to 70%. The EC50 in data set [2] turned out to be 22.9 nM.

As for `O=C(c1nsc2cc(Nc3n[nH]c4cccnc34)ccc12)N1CCOCC1`, the results for the CLint scaled at 1 µM in data set [3] and in data set [5] were 172 mL/min/kg and 44.3 mL/min/kg, respectively. Moreover, the %max in data set [1] was 62%. Besides, in data set [2], the concentration for a half-maximal effect (EC50) amounted to 275 nM. Moreover, the fraction unbound at 4 h was 0.077 in data set [4] and 0.059 in data set [6].

For the molecule `CCC(CC)c1noc2cc(Nc3n[nH]c4nccnc34)ccc12`, the %max in data set [1] was determined as 106%. For the same molecule, in data set [2], the EC50 was determined as 98 nM.

For `CCc1nsc2cc(Nc3n[nH]c4cccnc34)ccc12`, the figures for the CLint scaled at 1 µM in data set [3] and in data set [5] were 127 mL/min/kg and 35.4 mL/min/kg, respectively. For the same molecule, the %max in data set [1] was 77%. Besides, the EC50 in data set [2] stood at 40 nM. Moreover, the fraction unbound at 4 h in data set [4] came to 0.035; in data set [6], 0.03.

As for `CC(C)(C)c1nsc2cc(Nc3n[nH]c4cccnc34)ccc12`, in data set [1], the %max was 64%. Moreover, in data set [2], the EC50 came to 324 nM.

`CCc1nsc2cc(Nc3n[nH]c4ncccc34)ccc12`: the %max in data set [1] worked out at 57%. Further, the EC50 in data set [2] worked out at 102 nM.

For the molecule `c1cnc2[nH]nc(Nc3ccc4c(C5CCCC5)noc4c3)c2c1`, the %max in data set [1] is 60%. The EC50 in data set [2] is 2400 nM.

`CC(C)Cc1noc2cc(Nc3n[nH]c4cccnc34)ccc12`: in data set [1], the %max stood at 53%. For the same molecule, the 50% effective concentration (EC50) in data set [2] was 813 nM.

For the molecule `CC1CC(C)CN(C(=O)c2nsc3cc(Nc4n[nH]c5cccnc45)ccc23)C1` (centres undefined), in data set [1], the %max was 63%. Besides, the EC50 in data set [2] was 447 nM.
